Results: ChEMBL document CHEMBL1158984, “Hypolipidemic, anti-inflammatory, and antineoplastic activity and cytotoxicity of flavonolignans isolated from Hydnocarpus wightiana seeds” (J Nat Prod, 1991)
In brackets after ≈: the same amount, converted by molar mass.

Experiments:
Mus musculus [1] = assay: Hypolipidemic activity in CF1 mouse assessed as serum triglyceride level at 150 mg/kg/day administered for 16 days measured on day 16 relative to control; type: functional
How it was run: (§1)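 Male CF1 mice (28 g) were dosed daily for 16 days, with drug suspended in 1% carboxymethylcellulose. On days 9 and 16 blood was drawn from the tail vein and serum spun at 3000 g for 3 min. Total cholesterol was measured by the Liebermann-Burchard reaction and triglyceride by a commercial kit. Results are percent of vehicle control, n = 6, mean ± SD, Student's t-test.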

Mus musculus [2] = assay: Hypolipidemic activity in CF1 mouse assessed as serum triglyceride level at 150 mg/kg/day administered for 16 days measured on day 16 relative to control
Mus musculus [3] = assay: Hypolipidemic activity in CF1 mouse assessed as serum cholesterol level at 150 mg/kg/day administered for 16 days measured on day 9 relative to control; type: functional; how it was run: as §1
L1210 = assay: Cytotoxicity against mouse L1210 cells after 3 days by trypan blue exclusion technique; type: functional; conditions: L1210, 72 h, read-out: ED50 (the source's name)
How it was run: (§2)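 Tumor cells were mixed on day 0 with sterile drug at 1–100 µg/ml (from 1 mM stock in 0.05% Tween 80 water) in growth medium, 1 ml final. Cells were counted on day 3, while growth was still logarithmic. The concentration killing 50% of cells was read from a semilog plot.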

[4] = Cytotoxicity against human HeLaS3 cells after 3 days by trypan blue exclusion technique; type: functional; conditions: HeLa S3, 72 h, read-out: ED50 (the source's name); how it was run: as §2
[5] = Cytotoxicity against human EH118MG cells after 3 days by trypan blue exclusion technique; type: functional; conditions: 72 h, read-out: ED50 (the source's name); how it was run: as §2
[6] = Cytotoxicity against human TMOLT3 cells after 3 days by trypan blue exclusion technique; type: functional; conditions: MOLT-3, 72 h, read-out: ED50 (the source's name); how it was run: as §2
[7] = Cytotoxicity against human MB9812 cells after 3 days by trypan blue exclusion technique; type: functional; conditions: MB9812, 72 h, read-out: ED50 (the source's name); how it was run: as §2
SW480 = assay: Cytotoxicity against human SW480 cells after 3 days by trypan blue exclusion technique; type: functional; conditions: SW480, 72 h, read-out: ED50 (the source's name); how it was run: as §2
KB = assay: Cytotoxicity against human KB cells after 3 days by trypan blue exclusion technique; type: functional; conditions: 72 h, read-out: ED50 (the source's name); how it was run: as §2
[8] = Cytotoxicity against human TE-418 cells after 3 days by trypan blue exclusion technique; type: functional; conditions: TE-418, 72 h, read-out: ED50 (the source's name); how it was run: as §2
Mus musculus [9] = assay: Hypolipidemic activity in CF1 mouse assessed as serum cholesterol level at 8 mg/kg/day, ip administered for 16 days measured on day 16 relative to control
Ehrlich = assay: In vivo antineoplastic activity against mouse Ehrlich ascite carcinoma cells xenografted in CF1 mouse assessed as inhibition of tumor growth at 8 mg/kg/day after 9 days relative to control; type: functional; conditions: 216 h
How it was run: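 On day 0, CF1 male mice (ca. 25 g) received 2 × 10^6 Ehrlich ascites cells ip in isotonic saline. Drug in 0.05% Tween 80 water was given at 8 mg/kg/day on days 1–9. On day 10 ascites fluid was collected, and volume and packed-cell volume per animal were used to calculate percent tumor growth inhibition; n = 6, mean ± SD.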

Mus musculus [10] = assay: Hypolipidemic activity in CF1 mouse assessed as serum cholesterol level at 8 mg/kg/day, ip administered for 16 days measured on day 9 relative to control; type: functional; conditions: route intraperitoneal; how it was run: as §1
Mus musculus [11] = assay: Antiinflammatory activity against CF1 mouse assessed as inhibition of carrageenan-induced paw edema at 8 mg/kg/day, ip administered 30 mins before carrageenan challenge measured after 3 hrs relative to control; type: functional; conditions: route intraperitoneal
How it was run: (§3)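 CF1 male mice (ca. 25 g) got drug ip in 0.05% Tween 80 water twice, 3 h and 30 min before 0.2 ml of 1% carrageenan in 0.9% saline was injected into the right hind plantar surface. The left foot got saline as baseline. After 3 h both feet were cut off at the ankle and paw weight gain was compared; results are percent inhibition, n = 6, mean ± SD.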

Mus musculus [12] = assay: Hypolipidemic activity in CF1 mouse assessed as serum cholesterol level at 8 mg/kg/day, ip administered for 16 days measured on day 16 relative to control; type: functional; conditions: route intraperitoneal; how it was run: as §1
Mus musculus [13] = assay: Toxicity in CF1 mouse assessed as change in food consumption at 8 mg/kg/day administered in multiple doses for 16 days; type: organism-based; conditions: in vivo, 384 h
How it was run: (§4)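 During 16 days of multiple ip dosing at 8 mg/kg/day, mice were watched for body weight loss, food consumption, and behavioral, CNS and motor activity.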

Mus musculus [14] = assay: Toxicity in CF1 mouse assessed as change in CNS and motor activity at 8 mg/kg/day administered in multiple doses for 16 days; type: organism-based; conditions: in vivo, 384 h; how it was run: as §4
Mus musculus [15] = assay: Toxicity in CF1 mouse assessed as body weight loss at 8 mg/kg/day administered in multiple doses for 16 days; type: organism-based; conditions: in vivo, 384 h; how it was run: as §4
Mus musculus [16] = assay: Toxicity in CF1 mouse assessed as behavioral changes at 8 mg/kg/day administered in multiple doses for 16 days; type: organism-based; conditions: in vivo, 384 h; how it was run: as §4
Mus musculus [17] = assay: Antiinflammatory activity against CF1 mouse assessed as inhibition of carrageenan-induced paw edema at 10 mg/kg administered 30 mins before carrageenan challenge measured after 3 hrs relative to control; type: functional; how it was run: as §3
Mus musculus [18] = assay: Antiinflammatory activity against CF1 mouse assessed as inhibition of carrageenan-induced paw edema at 50 mg/kg administered 30 mins before carrageenan challenge measured after 3 hrs relative to control; type: functional; how it was run: as §3

**Q.** What does the source list for CCOC(=O)C(C)(C)Oc1ccc(Cl)cc1 [CLOFIBRATE]?
**A.** Activity (Mus musculus [1]): 75%; Activity (Mus musculus [2]): 75%; Activity (Mus musculus [3]): 88%

**Q.** Which EC50 (L1210) does the source give for Nc1ccn([C@@H]2O[C@H](CO)[C@@H](O)[C@@H]2O)c(=O)n1 [CYTARABINE] here?
**A.** 2.76 µg/mL (≈ 11.3 µM)

**Q.** And the EC50 [4]?
**A.** 2.13 µg/mL (≈ 8.76 µM)

**Q.** What about the EC50 [5] of the same compound?
**A.** 1.88 µg/mL (≈ 7.73 µM)

**Q.** What about the EC50 [6] of the same compound?
**A.** 2.67 µg/mL (≈ 11 µM)

**Q.** What about the EC50 [7] of the same compound?
**A.** 4.6 µg/mL (≈ 18.9 µM)

**Q.** What about the EC50 (SW480) of the same compound?
**A.** 3.42 µg/mL (≈ 14.1 µM)

**Q.** And the EC50 (KB)?
**A.** 2.84 µg/mL (≈ 11.7 µM)

**Q.** Which EC50 (L1210) does the source give for O=c1[nH]cc(F)c(=O)[nH]1 [FLUOROURACIL] here?
**A.** 1.41 µg/mL (≈ 10.8 µM)

**Q.** What about the EC50 [4] of the same compound?
**A.** 2.47 µg/mL (≈ 19 µM)

**Q.** What about the EC50 [5] of the same compound?
**A.** 1.28 µg/mL (≈ 9.84 µM)

**Q.** What about the EC50 [6] of the same compound?
**A.** 2.14 µg/mL (≈ 16.5 µM)

**Q.** And the EC50 [7]?
**A.** 5.64 µg/mL (≈ 43.4 µM)

**Q.** And the EC50 (SW480)?
**A.** 3.09 µg/mL (≈ 23.8 µM)

**Q.** What about the EC50 (KB) of the same compound?
**A.** 1.25 µg/mL (≈ 9.61 µM)

**Q.** For COc1cc([C@H]2Oc3cc(-c4cc(=O)c5c(O)cc(O)cc5o4)ccc3O[C@@H]2CO)ccc1O [HYDNOCARPIN], which EC50 (L1210) is on record?
**A.** 3.65 µg/mL (≈ 7.86 µM)

**Q.** And the EC50 [4]?
**A.** 2.02 µg/mL (≈ 4.35 µM)

**Q.** And the EC50 [5]?
**A.** 2.59 µg/mL (≈ 5.58 µM)

**Q.** What about the EC50 [8] of the same compound?
**A.** 2.14 µg/mL (≈ 4.61 µM)

**Q.** And the Activity (Mus musculus [9])?
**A.** 62%

**Q.** What about the inhibition in vivo at 8 mg/kg/day (Ehrlich) of the same compound?
**A.** 84.8%

**Q.** What about the EC50 [6] of the same compound?
**A.** 2.94 µg/mL (≈ 6.33 µM)

**Q.** What about the Activity (Mus musculus [10]) of the same compound?
**A.** 83%

**Q.** And the EC50 [7]?
**A.** 8.18 µg/mL (≈ 17.6 µM)

**Q.** What about the EC50 (SW480) of the same compound?
**A.** 2 µg/mL (≈ 4.31 µM)

**Q.** And the inhibition in vivo at 8 mg/kg/day (Mus musculus [11])?
**A.** 42%

**Q.** What about the EC50 (KB) of the same compound?
**A.** 1.15 µg/mL (≈ 2.48 µM)

**Q.** And the Activity (Mus musculus [12])?
**A.** 62%

**Q.** For COc1cc(/C=C(\CO)c2cc([C@H]3Oc4cc(-c5cc(=O)c6c(O)cc(O)cc6o5)ccc4O[C@@H]3CO)cc(OC)c2O)ccc1O [HYDNOWIGHTIN], which EC50 (L1210) is on record?
**A.** 3.07 µg/mL (≈ 4.78 µM)

**Q.** And the Activity (Mus musculus [13])?
**A.** Non-toxic

**Q.** What about the EC50 [4] of the same compound?
**A.** 3.01 µg/mL (≈ 4.68 µM)

**Q.** What about the EC50 [5] of the same compound?
**A.** 5.02 µg/mL (≈ 7.81 µM)

**Q.** What about the Activity (Mus musculus [14]) of the same compound?
**A.** Non-toxic

**Q.** And the Activity (Mus musculus [15])?
**A.** Non-toxic

**Q.** What about the EC50 [8] of the same compound?
**A.** 2.5 µg/mL (≈ 3.89 µM)

**Q.** What about the Activity (Mus musculus [9]) of the same compound?
**A.** 59%

**Q.** And the inhibition in vivo at 8 mg/kg/day (Ehrlich)?
**A.** 12.1%

**Q.** And the EC50 [6]?
**A.** 4.33 µg/mL (≈ 6.74 µM)

**Q.** And the Activity (Mus musculus [10])?
**A.** 80%

**Q.** What about the EC50 [7] of the same compound?
**A.** 7.49 µg/mL (≈ 11.7 µM)

**Q.** What about the EC50 (SW480) of the same compound?
**A.** 2.38 µg/mL (≈ 3.7 µM)

**Q.** What about the inhibition in vivo at 8 mg/kg/day (Mus musculus [11]) of the same compound?
**A.** 24%

**Q.** What about the EC50 (KB) of the same compound?
**A.** 1.96 µg/mL (≈ 3.05 µM)

**Q.** What about the Activity (Mus musculus [16]) of the same compound?
**A.** Non-toxic

**Q.** And the Activity (Mus musculus [12])?
**A.** 59%

**Q.** For NC(=O)NO [HYDROXYUREA], which EC50 (L1210) is on record?
**A.** 2.67 µg/mL (≈ 35.1 µM)

**Q.** What about the EC50 [4] of the same compound?
**A.** 1.96 µg/mL (≈ 25.8 µM)

**Q.** And the EC50 [5]?
**A.** 2.27 µg/mL (≈ 29.8 µM)

**Q.** And the EC50 [8]?
**A.** 7.54 µg/mL (≈ 99.1 µM)

**Q.** What about the EC50 [6] of the same compound?
**A.** 3.18 µg/mL (≈ 41.8 µM)

**Q.** And the EC50 [7]?
**A.** 7.37 µg/mL (≈ 96.9 µM)

**Q.** What about the EC50 (SW480) of the same compound?
**A.** 4.79 µg/mL (≈ 63 µM)

**Q.** And the EC50 (KB)?
**A.** 5.29 µg/mL (≈ 69.6 µM)

**Q.** With COc1ccc2c(c1)c(CC(=O)O)c(C)n2C(=O)c1ccc(Cl)cc1 [INDOMETHACIN] as the compound, how does the inhibition in vivo at 10 mg/kg (Mus musculus [17]) read?
**A.** 78%

**Q.** For COc1cc([C@@H]2c3c(oc4cc(O)cc(O)c4c3=O)-c3cc(O)c(O)cc3[C@@H]2CO)ccc1O [NEOHYDNOCARPIN], which EC50 (L1210) is on record?
**A.** 3.29 µg/mL (≈ 7.08 µM)

**Q.** And the EC50 [4]?
**A.** 2.12 µg/mL (≈ 4.56 µM)

**Q.** And the EC50 [5]?
**A.** 4.07 µg/mL (≈ 8.76 µM)

**Q.** What about the EC50 [8] of the same compound?
**A.** 2.49 µg/mL (≈ 5.36 µM)

**Q.** What about the Activity (Mus musculus [9]) of the same compound?
**A.** 79%

**Q.** What about the inhibition in vivo at 8 mg/kg/day (Ehrlich) of the same compound?
**A.** 43.1%

**Q.** And the EC50 [6]?
**A.** 3.05 µg/mL (≈ 6.57 µM)

**Q.** What about the Activity (Mus musculus [10]) of the same compound?
**A.** 85%

**Q.** And the EC50 [7]?
**A.** 4.53 µg/mL (≈ 9.75 µM)

**Q.** And the EC50 (SW480)?
**A.** 2.03 µg/mL (≈ 4.37 µM)

**Q.** And the inhibition in vivo at 8 mg/kg/day (Mus musculus [11])?
**A.** 6%

**Q.** And the EC50 (KB)?
**A.** 1.06 µg/mL (≈ 2.28 µM)

**Q.** What about the Activity (Mus musculus [12]) of the same compound?
**A.** 79%

**Q.** For CCCCC1C(=O)N(c2ccccc2)N(c2ccccc2)C1=O [PHENYLBUTAZONE], which inhibition in vivo at 50 mg/kg (Mus musculus [18]) is on record?
**A.** 47%
